In experiment [1] the test system is C. neoformans var. grubii. Kind of experiment: microtiter plate assay of melanization in liquid medium. It is filed as cell-based, Cryptococcus neoformans var. grubii. As to conditions: for Melanization of treated cells, observed visually: 10 days, 30 °C.
Experiment [2] deals with melanized C. neoformans var. grubii. Kind of experiment: halo assay. As to conditions: for Halo diameter: var. grubii. It is filed as cell-based, Cryptococcus neoformans var. grubii (MAT α, H99 serotype A). Summed up:
(§1)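 Paper disks (6.5 mm) were loaded from DMSO stock solutions and air-dried 3 h at RT, then placed on lawns of target cells. The medium was defined minimal agar with 1 mM L-dopa, dopamine or epinephrine to give melanized cells. Doses were 20 μg/disk test compound, or 10 μg test compound with or without 2 μg amphotericin B per disk. Plates ran 6–8 days at 30 °C, and halo diameter (mm) and clarity were recorded.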

The subject of experiment [3] is melanized C. neoformans var. gattii. Kind of experiment: halo assay. Type of experiment: cell-based, Cryptococcus neoformans var. gattii (MAT α, serotype B). Summed up: as §1
Experiment [4] concerns laccase and melanin formation in C. neoformans. As to conditions: cited from earlier work.
The mark [5] stands for this setting: 20 μg/disk, 1 mM L-dopa, 30 °C, 6 to 8 days.
Where [6] appears, read: 10 μg per disk, 1 mM L-dopa, 6 days.
The mark [7] stands for this setting: 20 μg per disk, 1 mM L-dopa in minimal medium, 6 to 8 days.
[8] abbreviates: 20 μg per disk, 1 mM dopamine in minimal medium, 6 to 8 days.
Where [9] appears, read: 20 μg per disk, 1 mM epinephrine in minimal medium, 6 to 8 days.

Marks after values point to notes of the source that are not given here.

In the case of `C[C@@H]1[C@H](O)[C@@H](C)/C=C/C=C/C=C/C=C/C=C/C=C/C=C/[C@H](O[C@@H]2O[C@H](C)[C@@H](O)[C@H](N)[C@@H]2O)C[C@@H]2O[C@](O)(C[C@@H](O)C[C@@H](O)[C@H](O)CC[C@@H](O)C[C@@H](O)CC(=O)O[C@H]1C)C[C@H](O)[C@H]2C(=O)O` [AMB, amphotericin B, reference compound], the “Melanization of treated cells, observed visually” value (from here on “Melanization … observed visually”) in experiment [1] (0.0625 μg/mL, 1 mM catecholamine) was “growth of melanized cells was observed”. Further, the “Appearance of the halo surrounding the disk” value is “clear zone of inhibition” in experiment [2] (2 μg per disk, alone, 1 mM L-dopa) and “very clear zone of inhibition” in experiment [2] (setting [5]).
On to `Clc1ccc(COC(Cn2ccnc2)c2ccc(Cl)cc2Cl)c(Cl)c1` (stereo not drawn) [MCZ, miconazole], for which the “Melanization … observed visually” value in experiment [1] (0.5 μg/mL, 1 mM catecholamine) was “growth of melanized cells was observed”.
Take `CC[C@H]1CCCC[C@@]2(C[C@@H]3CC[C@@H]4[C@H](C(=O)OCCCCCCCCCCCCCCCC(=O)N(CCCN)CCCCN)[C@]5(CCC[C@@H](C)O5)NC(=[N+]34)N2)O1.[Cl-]` [compound 1, ptilomycalin A]: the “Melanization … observed visually” value in experiment [1] (0.8 μg/mL, 1 mM catecholamine (epinephrine, dopamine or L-dopa)) is “only non-melanized cells grew”. Besides, the “Melanization of treated cells” value in experiment [1] (0.8 μg/mL, after 21 days) is reported as “remained non-melanized”. Further, the Halo diameter in experiment [3] (setting [6]) was 9.50 ^b mm; in experiment [3] (setting [7]), 17 ^c mm; in experiment [3] (setting [8]), 18 ^c mm; in experiment [3] (setting [9]) it was 12 ^c mm; in experiment [2] (setting [6]), 13.5 ^b mm; in experiment [2] (setting [7]) it was 17 ^c mm. Besides, the values for the Halo diameter in experiment [2] (setting [8]) and in experiment [2] (setting [9]) were 15 ^c mm and 12 ^c mm, respectively. Moreover, the “Appearance of the halo surrounding the disk” value in experiment [2] (10 μg per disk, alone, 1 mM L-dopa) was “presence of non-melanized cells on the halo surrounding the disk”; in experiment [2] (setting [5]), “a halo of non-melanized cells were observed”. For the same compound, the “Interaction with AMB in halo assay” value in experiment [2] (1 10 μg combined with AMB 2 μg per disk, 1 mM L-dopa) was “synergizes the fungicidal activity of AMB”.
Consider `O=C(O)CNCP(=O)(O)O` [glyphosate], for which, in experiment [1] (200 μg/mL, under the authors' conditions), the “Inhibitory activity on growth or melanization” value is “no significant inhibitory activity”. The “Melanization … observed visually” value in experiment [1] (200 μg/mL, 1 mM catecholamine) is listed as “growth of melanized cells was observed”. Besides, in experiment [4], the “Inhibition of melanization of C. neoformans” value was “reported to inhibit melanization”.
In the case of `C[C@@H](c1ncncc1F)[C@](O)(Cn1cncn1)c1ccc(F)cc1F` [voriconazole], the “Inhibition of laccase and consequent melanin formation in C. neoformans” value in experiment [4] is “inhibition of laccase and consequent melanin formation”.

Values taken from PMC3523195 (Bioorganic & medicinal chemistry, 2011).
